Series [1] addresses T1, Histone deacetylase 8 (Homo sapiens) (UniProt Q9BY41).
T1 sequence (whole entry): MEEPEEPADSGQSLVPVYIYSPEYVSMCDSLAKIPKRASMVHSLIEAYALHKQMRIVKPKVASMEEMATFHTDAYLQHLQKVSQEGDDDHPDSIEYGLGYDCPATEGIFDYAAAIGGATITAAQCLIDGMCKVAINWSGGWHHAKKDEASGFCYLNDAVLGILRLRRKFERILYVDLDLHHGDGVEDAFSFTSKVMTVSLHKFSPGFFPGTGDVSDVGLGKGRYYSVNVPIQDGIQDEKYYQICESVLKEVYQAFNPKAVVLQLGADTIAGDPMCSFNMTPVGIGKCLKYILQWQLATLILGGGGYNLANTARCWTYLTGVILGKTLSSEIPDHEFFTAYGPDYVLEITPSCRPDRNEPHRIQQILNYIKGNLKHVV
Description: (§1) Inhibition of HDAC8 (unknown origin) after 60 mins by SAMDI […] analysis.

Series [2] has as its target Histone deacetylase 1 (Homo sapiens) (UniProt Q13547). Description: Inhibition of HDAC1 (unknown origin) after 60 mins by SAMDI […] analysis. The essentials: (§2)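 Label-free SAMDI deacetylase assay: isoform-optimized peptide substrate (50 μM) with enzyme (250 nM) and inhibitor, 60 min at 37°C. Reactions were quenched with TSA, immobilized on maleimide monolayers, washed and read by MALDI-MS. Yield came from substrate and deacetylated product peak intensities, in triplicate.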

The target in series [3] is T2, Protein deacetylase HDAC6 (Homo sapiens) (UniProt Q9UBN7).
T2 sequence (whole entry): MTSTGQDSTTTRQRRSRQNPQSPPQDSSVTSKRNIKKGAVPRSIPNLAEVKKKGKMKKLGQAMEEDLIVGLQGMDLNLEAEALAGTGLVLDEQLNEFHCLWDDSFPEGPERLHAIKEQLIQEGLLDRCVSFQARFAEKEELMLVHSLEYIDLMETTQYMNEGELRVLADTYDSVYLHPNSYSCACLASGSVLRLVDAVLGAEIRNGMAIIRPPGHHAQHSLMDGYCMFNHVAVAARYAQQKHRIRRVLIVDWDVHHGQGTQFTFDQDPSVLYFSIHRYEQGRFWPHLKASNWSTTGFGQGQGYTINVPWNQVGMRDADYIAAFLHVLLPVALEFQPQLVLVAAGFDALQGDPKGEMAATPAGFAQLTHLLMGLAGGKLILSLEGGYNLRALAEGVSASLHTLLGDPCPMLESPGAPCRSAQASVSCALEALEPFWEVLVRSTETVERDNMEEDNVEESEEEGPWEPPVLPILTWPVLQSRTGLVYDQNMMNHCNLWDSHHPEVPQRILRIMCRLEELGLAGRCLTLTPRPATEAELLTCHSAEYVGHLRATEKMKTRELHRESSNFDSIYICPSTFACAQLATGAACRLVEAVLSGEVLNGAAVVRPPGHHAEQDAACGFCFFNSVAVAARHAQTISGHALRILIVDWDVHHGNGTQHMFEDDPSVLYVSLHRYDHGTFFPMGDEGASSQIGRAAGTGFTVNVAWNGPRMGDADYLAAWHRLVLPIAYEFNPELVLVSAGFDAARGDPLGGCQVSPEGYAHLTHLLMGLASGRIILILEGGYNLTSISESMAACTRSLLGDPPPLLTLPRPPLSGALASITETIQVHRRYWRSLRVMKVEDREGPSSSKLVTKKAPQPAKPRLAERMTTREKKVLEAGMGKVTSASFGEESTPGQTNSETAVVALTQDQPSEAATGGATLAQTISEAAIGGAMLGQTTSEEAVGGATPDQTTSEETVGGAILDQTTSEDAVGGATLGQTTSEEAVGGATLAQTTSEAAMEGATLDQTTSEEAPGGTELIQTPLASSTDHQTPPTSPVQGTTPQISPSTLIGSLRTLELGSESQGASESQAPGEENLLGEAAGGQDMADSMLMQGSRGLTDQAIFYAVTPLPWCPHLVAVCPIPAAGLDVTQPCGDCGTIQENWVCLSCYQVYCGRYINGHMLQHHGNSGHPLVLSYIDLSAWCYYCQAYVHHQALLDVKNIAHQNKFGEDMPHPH
As to the kind of experiment: Inhibition of HDAC6 (unknown origin) after 60 mins by SAMDI mass spectrometric analysis.

Series [4] can be described thus: Aqueous solubility of the compound. The class given is physicochemical. As to conditions: buffer.
The next series has as its system Jurkat. As to the kind of experiment: cells. In kind it is functional, cell-based, Homo sapiens.
A further series relates to DU-145. Description: Cytotoxicity against human DU145 cells assessed as growth inhibition by MTS assay. The class given is functional, cell-based. In short, it runs like this:
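Cells kept at 37°C in 5% CO2. DU-145 grew in EMEM and LNCaP in RPMI 1640, each with 10% FBS. Cells were plated 24 h before compound treatment, with top concentration 20 μM and final DMSO 0.1%. Viability was read by MTS per the kit protocol. IC50 is mean ± SD from at least 2 independent triplicate experiments.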
On the technique in general: Tetrazolium assays rely on reduction of a dye to a coloured formazan, in cell work by metabolically active cells.

The subject of another series is LNCaP. Description: Cytotoxicity against human LNCAP cells assessed as growth inhibition by MTS assay. In kind it is functional, cell-based. The essentials:
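Cells kept at 37°C in 5% CO2. Cells were plated 24 h before compound treatment, with top concentration 20 μM and final DMSO 0.1%. Viability was read by MTS per the kit protocol. IC50 is mean ± SD from at least 2 independent triplicate experiments.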

Series [5] addresses T2, Protein deacetylase HDAC6 (Homo sapiens). Description: Inhibition of HDAC6 (unknown origin) at 10 uM after 60 mins by SAMDI […] analysis relative to control. The essentials: as §2
In series [6] the target is T1, Histone deacetylase 8 (Homo sapiens). As to the kind of experiment: Inhibition of HDAC8 (unknown origin) at 10 uM after 60 mins by SAMDI […] analysis relative to control. In short, it runs like this:
as §2

In the next series the target is T3, Histone deacetylase 8 (Homo sapiens, UniProt Q9BY41).
T3 sequence (Q9BY41 whole entry): T1 sequence (whole entry)
The description is as §1.

[7] abbreviates: Homo sapiens, Jurkat, 72 h, read-out: IC50.
Setting [8] is: Homo sapiens, DU-145, read-out: IC50.
[9] abbreviates: Homo sapiens, LNCaP, read-out: IC50.

Activity calls are given as the source filed them. No cut-off for these calls is given here. Bounds are passed on as bounds.

Chain of Histone deacetylase 1 (Homo sapiens) (Q13547 whole entry, canonical isoform): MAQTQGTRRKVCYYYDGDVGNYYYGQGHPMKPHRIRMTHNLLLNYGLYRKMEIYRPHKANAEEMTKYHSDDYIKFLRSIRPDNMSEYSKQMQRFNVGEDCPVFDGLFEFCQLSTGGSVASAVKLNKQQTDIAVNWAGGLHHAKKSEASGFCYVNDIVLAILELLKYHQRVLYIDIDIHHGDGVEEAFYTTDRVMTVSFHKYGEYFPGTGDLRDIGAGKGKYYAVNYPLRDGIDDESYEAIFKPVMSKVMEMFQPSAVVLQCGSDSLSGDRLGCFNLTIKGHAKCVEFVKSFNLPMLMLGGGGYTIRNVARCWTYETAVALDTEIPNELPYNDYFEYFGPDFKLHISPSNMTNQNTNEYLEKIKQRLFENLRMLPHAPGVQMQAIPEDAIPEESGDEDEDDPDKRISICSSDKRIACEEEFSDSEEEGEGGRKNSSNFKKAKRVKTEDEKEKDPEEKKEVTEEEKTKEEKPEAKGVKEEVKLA

For the compound `CN(C)c1ccc(-c2ccc(Cn3cccc(O)c3=O)cc2)cc1`, the inhibition entry in series [1], in series [2] and in series [3] was “inactive” throughout.
For the compound `CN(C)c1ccc(-c2ccc(Cn3cccc(O)c3=S)cc2)cc1`, the solubility (in general, the dissolved amount per volume that the medium holds) in [4] was below 65 µg/mL. Moreover, the IC50 (in general, the concentration at which inhibition is half-maximal) in the series on Jurkat (setting [7]) was 10.6 µM; with DU-145 (setting [8]), above 20 µM; in the series on LNCaP (setting [9]), 16.2 µM. In addition, the inhibition – broadly, the change of the read-out against control, counted positive when it falls – in series [5] is below 20%.
As for `O=c1c(O)cccn1Cc1ccc(-c2ccccc2)cc1`, the inhibition entry in series [1], in [2] and in series [3] was “inactive” each time.
In the case of `Cc1ccccc1-c1ccc(Cn2cccc(O)c2=O)cc1`, the inhibition result in series [1], in series [2] and in [3] was “inactive” each time.
Consider `Oc1cccnc1O`, for which the inhibition in series [6] and in series [5] was below 20% each time.
For the compound `Cc1ccc(-c2ccc(Cn3cccc(O)c3=O)cc2)cc1`, the inhibition result in series [1], in series [2] and in series [3] was “inactive” each time.
`CN(C)c1ccc(-c2ccc(Cn3cccc(O)c3=O)cc2)cn1`: the inhibition result in series [1], in [2] and in series [3] was “inactive” in each case.
As for `Cc1cccc(-c2ccc(Cn3cccc(O)c3=O)cc2)c1`, the inhibition result in series [1], in series [2] and in [3] was “inactive” each time.
For `N#Cc1ccc(-c2ccc(Cn3cccc(O)c3=O)cc2)cc1`, the inhibition entry in [1], in series [2] and in series [3] was “inactive” in each case.
With `Oc1cccn(Cc2cn(-c3ccccc3)nn2)c1=S`, the IC50 in the series on Jurkat (setting [7]) was 4.68 µM; with DU-145 (setting [8]), above 20 µM; in the series on LNCaP (setting [9]) it was 13.1 µM; at Histone deacetylase 8 it was 1.57 µM.
Consider `N#Cc1cccc(-c2ccc(Cn3cccc(O)c3=O)cc2)c1`, for which the inhibition entry in series [1], in series [2] and in series [3] was “inactive” throughout.
On to `O=c1c(O)cccn1Cc1ccccc1`, for which the inhibition result in series [1], in series [2] and in series [3] was “inactive” in each case.
In the case of `Cc1ccccc1-c1ccc(Cn2cccc(O)c2=S)cc1`, in the series on LNCaP (setting [9]), the IC50 is 7.75 µM.
In [4], `Oc1ccc[nH]c1=S` showed a solubility below 65 µg/mL. In addition, the IC50 result in the series with Jurkat (jurkat), in the series with DU-145 (du-145) and in the series on LNCaP (lncap) was “Not Active” in each case.
In turn, `N#Cc1cccc(-c2ccc(Cn3cccc(O)c3=S)cc2)c1` displayed an inhibition in series [5] of 44%.
Compound `CN(C)c1ccc(-c2ccc(Cn3cccc(O)c3=S)cc2)cn1` returned an inhibition in series [6] of 34%.
Turning to `O=c1c(O)cccn1Cc1ccc(-c2ccncc2)cc1`, the inhibition result in [1], in series [2] and in [3] was “inactive” each time.
For `Cn1cccc(O)c1=O`, the inhibition entry in series [1], in series [2] and in series [3] was “inactive” in each case.

(Values after ChEMBL document CHEMBL2331483, “3-Hydroxypyridin-2-thione as novel zinc binding group for selective histone deacetylase inhibition” (J Med Chem, 2013).)
